In ChEMBL document CHEMBL3351748, “Synthesis and anticonvulsant activity of novel purine derivatives” (Eur J Med Chem, 2014):
Calls of active or inactive are those of the source. No cut-off for these calls is given here.

Assays:
Mus musculus [1] = assay: Anticonvulsant activity in Kunming mouse assessed as protection against MES-induced seizures at 100 mg/kg, ip after 0.5 hrs by MES test; type: functional, organism-based; design: dose 100 mg/kg
In short: (§1)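 KunMing mice (18-22 g), compounds in DMSO given i.p. at 30 and 100 mg/kg, 3 animals per dose. Examined 0.5 h after dosing; current applied 0.2 s through corneal electrodes. Protection scored as abolition of hind-leg tonic maximal extension; reported as animals protected/animals tested.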

Mus musculus [2] = assay: Anticonvulsant activity in Kunming mouse assessed as protection against MES-induced seizures at 30 mg/kg, ip after 0.5 hrs by MES test; type: functional, organism-based; design: dose 30 mg/kg; in short: as §1
[3] = Toxicity in ip dosed Kunming mouse assessed as inability of animal to maintain equilibrium on rod for at least 1 min in each trial by rotarod test; type: organism-based; conditions: in vivo
In short: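 Mice pre-trained on a rotarod (3.2 cm diameter, 10 rpm), then dosed i.p. Neurotoxicity scored as failure to keep balance on the rod for at least 1 min in each trial. TD50 is the dose giving minimal neurotoxicity in 50% of animals.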

Mus musculus [4] = assay: Protective index, ratio of intraperitoneal neurotoxic TD50 against Kunming mouse by rotarod test to intraperitoneal anticonvulsant ED50 in Kunming mouse by MES test
In short: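 Protective index is TD50/ED50. Both come from i.p. dosing in KunMing mice: ED50 from protection of hind-leg tonic extension in the 0.5 h MES test, TD50 from failure to stay 1 min on the 10 rpm rotarod.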

Mus musculus [5] = assay: Anticonvulsant activity in ip dosed Kunming mouse assessed as protection against MES-induced seizures after 0.5 hrs by MES test; type: functional
In short: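 KunMing mice (18-22 g) dosed i.p., compounds dissolved in DMSO; corneal-electrode shock (0.2 s) 30 min after administration. Endpoint is abolition of hind-leg tonic extension. ED50 is the dose protecting 50% of animals, given with 95% confidence intervals.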

Mus musculus [6] = species on record: Mus musculus; assay: Protective index, ratio of oral neurotoxic TD50 against Kunming mouse by rotarod test to oral anticonvulsant ED50 in Kunming mouse by MES test
Mus musculus [7] = assay: Anticonvulsant activity in Kunming mouse assessed as protection against sc-PTZ-induced tonic seizures 50 mg/kg, sc administered 30 mins before PTZ injection; type: functional; conditions: route subcutaneous
In short: (§2)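 Mice, 10 per group, dosed at 50 mg/kg. PTZ 85 mg/kg in saline given s.c. 30 min later. Animals housed individually and watched for 0.5 h. Clonic seizures, tonic seizures (usually maximal hind-leg extension) and deaths counted as percent inhibition.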

Mus musculus [8] = assay: Anticonvulsant activity in orally dosed Kunming mouse assessed as protection against MES-induced seizures after 1.5 hrs by MES test; conditions: po
[9] = Toxicity in orally dosed Kunming mouse assessed as inability of animal to maintain equilibrium on rod for at least 1 min in each trial by rotarod test; type: organism-based; conditions: in vivo, po
In short: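 Rotarod test (3.2 cm rod, 10 rpm) in trained mice after oral dosing in 0.5% methylcellulose, tested at the 1.5 h time of peak effect. Toxicity is failure to stay on the rod for at least 1 min per trial. TD50 is the median dose for minimal neurotoxicity.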

Mus musculus [10] = assay: Anticonvulsant activity in Kunming mouse assessed as protection against sc-PTZ-induced mortality 50 mg/kg, sc administered 30 mins before PTZ injection; type: functional; conditions: route subcutaneous
In short: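 KunMing mice (18–22 g), 10 per group, given test agent dissolved in DMSO. Thirty minutes later, PTZ 85 mg/kg in saline was injected s.c. Animals were held in individual cages and watched for 0.5 h. Clonic seizures, tonic seizures and deaths were counted, and mortality was expressed as % inhibition.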

Mus musculus [11] = assay: Anticonvulsant activity in Kunming mouse assessed as protection against sc-PTZ-induced clonic seizures 50 mg/kg, sc administered 30 mins before PTZ injection; type: functional; conditions: route subcutaneous; in short: as §2
Mus musculus [12] = assay: Anticonvulsant activity in orally dosed Kunming mouse assessed as time of peak effect for protection against MES-induced seizures […] by MES test; type: functional

SMILES | Activity (Mus musculus [1]) | Activity (Mus musculus [2]) | TD50 at 1 min [3] | Ratio TD50/ED50 (Mus musculus [4]) | ED50 (Mus musculus [5]) | further results
COc1ccc(Cn2cnc3c(-n4cncn4)ncnc32)cc1 | inactive | inactive |  |  |  | 
Fc1ccccc1Cn1cnc2c(Sc3ncn[nH]3)ncnc21 | inactive | inactive |  |  |  | 
CCCCCCCCCCn1cnc2c(-n3cccn3)ncnc21 | Active | inactive | 241 mg/kg | 3.6 | 66.5 mg/kg | 
CCCCCCn1cnc2c1ncn1cnnc21 | Active | inactive | 102 mg/kg | 2 | 51.2 mg/kg | 
CCCCCCCCCCCCn1cnc2c(-n3cncn3)ncnc21 |  | inactive |  |  |  | 
Fc1ccccc1Cn1cnc2c(-n3ccnc3)ncnc21 | Active | inactive | 115 mg/kg | 1.8 | 61.4 mg/kg | 
CCCCCCn1cnc2c(-n3cncn3)ncnc21 | Active | inactive | 210 mg/kg | 4.8 | 43.9 mg/kg | 
COc1ccc(Cn2cnc3c2ncn2cnnc32)cc1 | inactive | inactive |  |  |  | 
Cc1ccc(Cn2cnc3c(-n4cncn4)ncnc32)cc1 | inactive | inactive |  |  |  | 
CCCCCCCCCCn1cnc2c(-n3cnc(C)c3)ncnc21 | Active | inactive | 196 mg/kg | 2.9 | 67.5 mg/kg | 
c1ccc(Cn2cnc3c(-n4cncn4)ncnc32)cc1 | Active | inactive | 315 mg/kg | 4.7 | 66.6 mg/kg | 
CCCCCCCCCCn1cnc2c1ncn1cnnc21 | inactive | inactive |  |  |  | 
NC(=O)N1c2ccccc2C=Cc2ccccc21 [CARBAMAZEPINE] |  |  |  | 6.4 | 11.8 mg/kg | Ratio TD50/ED50 (Mus musculus [6]): 12; inhibition in vivo at 50 mg/kg (Mus musculus [7]): 100%; ED50 (Mus musculus [8]): 27.3 mg/kg; TD50 at 1 min [9]: 329 mg/kg; inhibition in vivo at 50 mg/kg (Mus musculus [10]): 80%; inhibition in vivo at 50 mg/kg (Mus musculus [11]): 0%
c1ccc(Cn2cnc3c2ncn2cnnc32)cc1 | Active | inactive |  |  |  | 
Fc1ccccc1Cn1cnc2c1ncn1cnnc21 | Active | inactive |  |  |  | 
Cc1cn(-c2ncnc3c2ncn3Cc2ccccc2F)cn1 | inactive | inactive |  |  |  | 
CCCCCCCn1cnc2c(-n3cncn3)ncnc21 | Active | Active | 105 mg/kg | 3.3 | 31.5 mg/kg | 
Clc1ccc(Cn2cnc3c(-n4cncn4)ncnc32)cc1 | inactive | inactive |  |  |  | 
Fc1ccc(Cn2cnc3c2ncn2cnnc32)cc1 | inactive | inactive |  |  |  | 
CCCCCn1cnc2c(-n3cncn3)ncnc21 |  | inactive |  |  |  | 

SMILES | Activity (Mus musculus [1]) | Activity (Mus musculus [2]) | TD50 at 1 min [3] | Ratio TD50/ED50 (Mus musculus [4]) | ED50 (Mus musculus [5]) | further results
Clc1ccc(Cn2cnc3c2ncn2cnnc32)cc1 | inactive | inactive |  |  |  | 
CCCCCCCCCCCCCCn1cnc2c(-n3cncn3)ncnc21 | inactive | inactive |  |  |  | 
Fc1cccc(Cn2cnc3c2ncn2cnnc32)c1 | inactive | inactive |  |  |  | 
CCCCn1cnc2c1ncn1cnnc21 | inactive | inactive |  |  |  | 
Fc1cccc(Cn2cnc3c(-n4cncn4)ncnc32)c1 | Active | inactive | 384 mg/kg | 8.3 | 45.9 mg/kg | 
CCCCCn1cnc2c1ncn1cnnc21 | Active | inactive |  |  |  | 
CCCCCCCCCCn1cnc2c(Sc3ncn[nH]3)ncnc21 | inactive | inactive |  |  |  | 
Clc1ccccc1Cn1cnc2c1ncn1cnnc21 | Active | inactive | 315 mg/kg | 6.1 | 51.9 mg/kg | 
Clc1ccccc1Cn1cnc2c(-n3cncn3)ncnc21 |  | inactive |  |  |  | 
CCCCCCCCCCn1cnc2c(-n3ccnc3)ncnc21 | Active | inactive |  |  |  | 
Clc1cccc(Cn2cnc3c(-n4cncn4)ncnc32)c1 | Active | inactive | 488 mg/kg | 7.5 | 65.4 mg/kg | 
CCCCCCCCn1cnc2c(-n3cncn3)ncnc21 | Active | Active | 247 mg/kg | 7.4 | 33.2 mg/kg | 
CCCCCCCn1cnc2c1ncn1cnnc21 | Active | inactive |  |  |  | 
Fc1ccccc1Cn1cnc2c(-n3cncn3)ncnc21 | Active | Active | 449 mg/kg | 15 | 29.9 mg/kg | 
Fc1ccc(Cn2cnc3c(-n4cncn4)ncnc32)cc1 | inactive | inactive |  |  |  | 
Clc1cccc(Cn2cnc3c2ncn2cnnc32)c1 | inactive | inactive |  |  |  | 
CCCCCCCCCCn1cnc2c(-n3cncn3)ncnc21 | Active | Active | > 700 mg/kg | >25.6 | 23.4 mg/kg | Ratio TD50/ED50 (Mus musculus [6]): >38.1; inhibition in vivo at 50 mg/kg (Mus musculus [7]): 90%; Time (Mus musculus [12]): 1.5 h; ED50 (Mus musculus [8]): 39.4 mg/kg; TD50 at 1 min [9]: > 1500 mg/kg; inhibition in vivo at 50 mg/kg (Mus musculus [10]): 70%; inhibition in vivo at 50 mg/kg (Mus musculus [11]): 20%
CCCCCCCCn1cnc2c1ncn1cnnc21 | Active | inactive |  |  |  | 
Fc1ccccc1Cn1cnc2c(-n3cccn3)ncnc21 | Active | inactive |  |  |  | 
Cc1ccc(Cn2cnc3c2ncn2cnnc32)cc1 | inactive | inactive |  |  |  | 
